Drawing on ChEMBL document CHEMBL4513216, “Probing the Open Global Health Chemical Diversity Library for Multistage-Active Starting Points for Next-Generation Antimalarials” (ACS Infect Dis, 2020), this text covers cytotoxicity for 96 compounds.

Molecules are shown by their SMILES.

The nature of this series: Toxicity liver stage against HepG2, at 10uM. The format is cell-based. Set-up: test concentration 10 uM, cell line HepG2-A16-CD81EGFP. The note with it: human, HepG2-A16-CD81EGFP cells; read-out: INHIBITION
The procedure, abridged: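 Uninfected HepG2-A16-CD81EGFP cells, 3 × 10^3 per well, 1536-well, plated on prespotted compound at 10 μM final, parasite-free screening media added to match infected plates; puromycin 10 μM positive, DMSO 0.5% negative; run in parallel with 48 h PbLuc assay at 37 °C, 5% CO2; viability by CellTiter-Glo luminescence, normalized to controls.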
For `COc1nonc1NCn1nc(C)cc1C`, the cytotoxicity at 10 µM was -15%.
`Cc1cc2nc(CO[C@H]3CN(C4CCCCC4)C[C@H]3F)[nH]c2cc1C`: the cytotoxicity at 10 µM is -17.5%.
As for `Cc1ccccc1NC(=O)Nc1cc(N2CCCC2)ncn1`, the cytotoxicity at 10 µM is -7.73%.
For `CN(C)S(=O)(=O)N1CCC(Oc2cccnn2)CC1` the value was 3.05%; for `CN1CCN(C(=O)[C@H]2C[C@H]3[C@H](CCN3Cc3nccs3)O2)CC1`, 1.73%; for `CC(C)C(=O)N1CCN(C(=O)N(C)C)CC2(CC(=O)N(C)C2)C1` (stereo unspecified), -21%.
The value for `CCOC(=O)N1CCN(C(=O)c2sc(-c3ccccc3F)nc2C)CC1` was 20%; that for `CNc1oc(-c2cc(S(=O)(=O)N3CCCCCC3)c(C)o2)nc1C#N` was -5.28%.
For `Cc1c(Br)cnn1C(C)C(=O)Nc1nncs1` (stereo unspecified) the value was -4.61%.
As to `Cc1nn(CC(=O)O)c2nccc(-c3ccc(F)cc3)c12`, the cytotoxicity at 10 µM is -4.17%.
In the case of `COc1c(C2SCC(=O)Nc3[nH]ncc32)cc2c(c1OC)OCO2` (stereo unspecified), the cytotoxicity at 10 µM is 0.219%.
In the case of `Cc1ccnc(NC(=O)c2cccc(OCc3nnnn3C)c2)c1`, the cytotoxicity at 10 µM was -0.319%.
For `Cn1cccc1C(=O)NCc1ccnc(C2CCCOC2)n1` (stereo unspecified) the value was 3.41%; for `Cn1cc(CN2CCC(c3cc(CCO)[nH]n3)C2)cn1` (stereo unspecified), 3.19%; for `CC(C)N1CCC2(CC1)C[C@@H](O)[C@H](c1ccccc1)NC2=O`, -16.7%.
On to `CN(C)C(=O)c1cn[nH]c1C1(C)CCCN(Cc2ccccn2)C1` (stereo unspecified), for which the cytotoxicity at 10 µM amounted to 4.68%.
Regarding `CC1(C(=O)N2CCOCC2)CN(Cc2c[nH]cn2)CCO1` (stereo unspecified), the cytotoxicity at 10 µM is -4.61%.
The value for `O[C@@H]1CN(Cc2ccncc2)C[C@H]1Oc1ccccc1` was -1.44%; that for `O=C(Cn1c(=O)n(Cc2ccco2)c2ncccc21)NC1CC1` was -6.33%; that for `COc1ncc(C2(O)CCN(Cc3cc(F)cc(F)c3)CC2)c(OC)n1` was 0.331%.
For `O=C(N[C@@H]1CN(Cc2ccc3cc[nH]c3c2)C[C@H]1O)c1cnccn1` the value was -8.22%.
The value for `Cn1nc(C2CCCN2)c2c(C(=O)NC3CC3)cc(C3CC3)nc21` (stereo unspecified) was 15.3%; that for `O=C(O)c1ccccc1CN1CCC2(Cc3ccccc3CNC2=O)C1` (stereo unspecified) was 8.21%; that for `CCCC(=O)N1Cc2ccccc2CC2(CCN(C)C2)C1` (stereo unspecified) was 2.71%.
With `CCNc1ncnc2c1CN(C1CCCNCC1)C(=O)CN2C` (stereo unspecified), the cytotoxicity at 10 µM came out at 5.5%.
For `Cc1cc(C2CCCN2C(=O)c2ccc(OCC(N)=O)cc2)no1` (stereo unspecified) the value was -43.9%; for `Cc1noc(C2CCCN(C(=O)c3cccc(Cl)c3)C2)n1` (stereo unspecified), -1.58%; for `O=C(NC1CCN(CC2CCCC2)C1)N1CCC(OCC2CC2)CC1` (stereo unspecified), 9.86%.
On to `CCc1noc(CNc2cc3c(cc2Cl)OCCO3)n1`, for which the cytotoxicity at 10 µM was -0.18%.
The value for `Cn1cnc(S(=O)(=O)N2CCCc3cccc(F)c32)c1Cl` was -4.63%; that for `CC(=O)Nc1ccc(CNCC(O)c2ccccc2)cc1` (stereo unspecified) was -10.1%; that for `COc1ccc2c(c1)CCCN(CC(=O)NCC1CCCO1)C2` (stereo unspecified) was -12%.
Turning to `CCc1ccc(CNC(=O)Nc2cc(C)on2)s1`, the cytotoxicity at 10 µM is -11.6%.
Take `O=C(CN1CCc2cncnc2C1)N1CCc2sccc2C1`: the cytotoxicity at 10 µM turned out to be 11.9%.
As for `O=C(NC1CCN(c2ncccn2)CC1)c1sccc1C1CC1`, the cytotoxicity at 10 µM was -5.75%.
For the compound `Cc1ccc(S(=O)(=O)NCCc2cccnc2)cc1C`, the cytotoxicity at 10 µM was 0.645%.
The value for `COCCN(Cc1ccc(F)cc1Cl)C(=O)c1csnn1` was 11.6%; that for `N#CCc1ccc(NC(=O)CNc2ccc(Br)cc2F)cc1` was 0.997%; that for `CN(CCn1cccn1)C1CCCN(Cc2noc(C3CC3)n2)C1` (stereo unspecified) was 15%.
For `O=C(CCc1ccncc1)Nc1ccc(OCC2CC2)cc1` the value was -2.56%; for `COc1cc2c(cc1OC)S(=O)(=O)N(Cc1ccccc1C)C2=O`, 10.3%; for `CC1C(=O)Nc2cccnc2N1S(=O)(=O)c1cc(F)cc(F)c1` (stereo unspecified), -5.26%.
For `COc1ccc(Cl)cc1CNC(=O)CN1CCC2(CCOC2)C1` (stereo unspecified) the value was -61.7%.
Regarding `CCN(C)S(=O)(=O)NCC(O)c1cc2ccccc2s1` (stereo unspecified), the cytotoxicity at 10 µM was -8.26%.
The value for `CN1CCN(C(=O)Cc2ccc(S(=O)(=O)C(F)F)cc2)CC1` was 12%; that for `O=C(CCN1CCC(c2cc3ccccc3[nH]2)CC1)N1CCOCC1` was -3.81%.
In the case of `Cc1csc(CCCNC(C)CC(=O)Nc2ccc(F)cc2)n1` (stereo unspecified), the cytotoxicity at 10 µM came to 1.52%.
Turning to `O=C(O)c1ccc(CCNC(=O)C2(O)Cc3ccccc3C2)cc1`, the cytotoxicity at 10 µM worked out at 3.69%.
The value for `CN1CCCCC1C(=O)N1CCN(c2ccccc2C#N)CC1` (stereo unspecified) was -6.85%.
As for `CCN(Cc1c(F)cccc1Cl)c1cc(C2CCNCC2)nc(C)n1`, the cytotoxicity at 10 µM was determined as 5.16%.
In the case of `CSCC(=O)N[C@H]1CN(Cc2c(C)noc2C)C[C@@H]1C(C)C`, the cytotoxicity at 10 µM worked out at 5.4%.
The value for `Cc1nc(C(C)NC(=O)c2cn(Cc3ccc(Cl)cc3)nn2)n[nH]1` (stereo unspecified) was 10.2%; that for `COc1cccc(CN(C)Cc2[nH]c3ccccc3c2C)c1O` was 3.38%; that for `Cc1ccccc1OCC(O)C(=O)N1CCC2(CC1)CN(C)C(=O)O2` (stereo unspecified) was -47.6%.
`Cc1nsc(NC(=O)NC2CCCN(C)C2)n1` (stereo unspecified): the cytotoxicity at 10 µM was -17.1%.
For `O=C(NCCc1ccc(Cl)cc1)c1coc(CN2CCOCC2)c1` the value was 0.383%; for `CCN1CCC(CC(=O)NC[C@H]2CCc3ccccc3O2)CC1`, -28.4%; for `Cc1nnc(CNC(=O)[C@@H]2C[C@H](NC(=O)C(C)(C)C)CN2C)[nH]1`, 1.76%.
For `Cc1ccc(C)c(-n2cc(CN3CC[C@@H](O)C3)c(-c3ccccc3)n2)c1` the value was -6.77%; for `CN(Cc1ccsc1)C(=O)c1n[nH]c(N)c1-c1ccccc1`, -6.27%.
For `COc1ccc(CN2CCN(CC3CC3)[C@@H]3CS(=O)(=O)C[C@@H]32)cc1C`, the cytotoxicity at 10 µM was -1.95%.
For `COCC(=O)N1CCCC(C(=O)N(C)CCCc2cnn(C)c2)C1` (stereo unspecified) the value was -137%.
For `COc1ccc(-c2n[nH]cc2CN(C)CCc2scnc2C)c(F)c1` the value was 3.06%; for `O=C1CCC(=O)N1c1nn(Cc2ccc(F)cc2)cc1Cl`, -13.2%.
For `O=C(Cc1ccsc1)N1CCC(n2nc(-c3ccco3)ccc2=O)CC1` the value was -8.98%; for `O=C(Nc1cccc(CNCc2cccnc2)c1)C1CCCC1`, -9.27%; for `CCN1CCN(C(=O)c2ccc(Cn3ccccc3=O)o2)CC1`, -9.39%.
Take `CCCc1nc(C(C)(C)NC(=O)C2CC(=O)N(C3CC3)C2)no1` (stereo unspecified): the cytotoxicity at 10 µM is -4.41%.
For `Cc1nccn1C1CCCN(C(=O)COC2CCCC2)C1` (stereo unspecified) the value was -10.5%; for `O=C(COCC(F)(F)F)N1CCCC(n2cccn2)C1` (stereo unspecified), -6.28%; for `Cc1cnn(CC(=O)N2CCC(Nc3ccc(C)nn3)CC2)c1`, -21.2%.
In the case of `Cc1cc(CN2CCCC(c3cc(C(F)(F)F)[nH]n3)C2)no1` (stereo unspecified), the cytotoxicity at 10 µM was -0.674%.
For `NC(=O)CN1CCCN(C(=O)Cc2ccc3c(c2)OCCO3)CC1` the value was 0.169%; for `Cc1cc(NC(=O)NCC2COc3ccccc3C2)no1` (stereo unspecified), -9.47%; for `Cc1cn2c(n1)CCC(NC(=O)c1[nH]ncc1Br)C2` (stereo unspecified), -6.49%.
The value for `FC(F)(F)COCCN1CCOC(Cn2cccn2)C1` (stereo unspecified) was -6.1%; that for `O=C(O)c1cc(S(=O)(=O)Nc2cc(F)cc(F)c2)cc2c1OCCO2` was -12.6%.
In the case of `O=C(c1cccc2c1OCCO2)N1CCCC1Cn1cccn1` (stereo unspecified), the cytotoxicity at 10 µM is -10.7%.
For `COC(=O)c1cccn1C1CCN(C(=O)c2cc(F)ccc2F)CC1` the value was -9.62%.
For the compound `Cc1ccc(N(C)C2CCN(C(=O)c3ccsc3)CC2)nn1`, the cytotoxicity at 10 µM is -12.1%.
The value for `Cc1cnc2c(S(=O)(=O)NCC3CCS(=O)(=O)C3)cccc2c1` (stereo unspecified) was -7.52%.
The value for `CCN1CCN(C)C(=O)C12CCN(Cc1cccc(C)c1)CC2` was -2.95%; that for `CN(C)CCOCC1CN(C(=O)c2ccnnc2)Cc2ccnn2C1` (stereo unspecified) was 7.89%; that for `CN(C)C(=O)CO[C@H]1CN(Cc2ccoc2)[C@@H]2COC[C@H]12` was 6.17%.
On to `Cc1nc(C)c(C(=O)N2CCc3nc4c(C)csc4c(=O)n3CC2)s1`, for which the cytotoxicity at 10 µM stood at 4.11%.
For the compound `O=C1[C@H]2CN(CC3CC3)C[C@H]2CN1Cc1cccc(F)c1`, the cytotoxicity at 10 µM was 5.56%.
The value for `COCCN1CCO[C@@H]2CN(S(=O)(=O)c3cccnc3)C[C@@H]2C1` was 16.3%.
For `CC(C)C(=O)N1CCCC(c2cc(C(F)F)n3ncnc3n2)C1` (stereo unspecified), the cytotoxicity at 10 µM amounted to 1.18%.
On to `COCCN1CCC2(CC1)CN(C(=O)c1ccccc1)CCO2`, for which the cytotoxicity at 10 µM came out at 1.61%.
The value for `CC(=O)N1CCC2(CN(CC3CCCC3)C2)C1` was 2.05%.
For `O=C(c1cnccn1)N1CCOC2(CCCN(c3ncccc3F)C2)C1` (stereo unspecified) the value was 0.199%; for `CCN1CC(=O)NCC12CCN(C(=O)c1ccno1)C2` (stereo unspecified), -2.75%.
The value for `O=C(NCCCN1CCOCC1)c1ccn(-c2ccc3ccccn23)n1` was 5.17%.
`CN(C)CCn1c2c(ccc1=O)CC(NC(=O)NC1CCCC1)CC2` (stereo unspecified): the cytotoxicity at 10 µM is -0.913%.
For `CC(C)Cc1cc(CN2C[C@@H]3CC[C@H]2CN(Cc2cscn2)C3)n[nH]1` the value was -2.03%; for `Oc1cccc(CN2C[C@@H]3CC[C@H]2CN(Cc2ccc(F)cc2)C3)c1`, -135%.
